Experimental data gathered from unrelated publications.
Target: Dual specificity tyrosine-phosphorylation-regulated kinase 1B (DYRK1B, Homo sapiens, UniProt Q9Y463)
Method: competition with immobilised ligand

`Cc1c[nH]c2nccc(Oc3c(F)cc(Nc4cc(Cl)nc(N)n4)cc3F)c12` gave a remaining binding of 100% (cell-free assay; 0.1 µM).
For `COc1cnc(Nc2cccc(S(N)(=O)=O)c2)nc1N1CCN(c2ccccc2)C(=O)C1`, the remaining binding was 91% (binding; 1 µM).
With `O=C(c1ccc(Nc2nccc(-c3cc4ccccc4s3)n2)cc1)N1CCC(N2CCCC2)CC1` the remaining binding was 99% (binding; 1 µM).
For `O=C(NCC1CCOCC1)c1n[nH]cc1NC(=O)c1c(F)cccc1F`, the remaining binding was 10% (binding; 1 µM).
With `O=C(NCCCN1CCOCC1)c1ccc(Nc2ncc(Cl)c(-c3ccc(Cl)s3)n2)cc1` the remaining binding was 13% (binding; 1 µM).
`Nc1ncc2c(n1)-c1c([nH]c3ccc(C#CC4CC4)cc13)CCCC2` has a remaining binding of 77% (binding; 1 µM).
`COC(=O)Nc1nc2ccc(C(=O)c3ccccc3)cc2[nH]1` has a remaining binding of 5.6% (cell-free assay; 10 µM).
`CCC(=O)N[C@@H]1CC[C@H](C(=O)N(C)c2ccc(-c3nc4ccccc4o3)cc2)C1` has a remaining binding of 36% (cell-free assay; 1 µM).
For `O=C(c1ccc(Nc2ncc(Cl)c(-c3ccc(Cl)s3)n2)cc1)N1CCC(N2CCCC2)CC1`, the remaining binding was 33% (binding; 1 µM).
`CN(C)c1ncnc(-c2ccc3nc(Nc4cc(CN5CCN(C(=O)CC(F)(F)F)CC5)ccn4)[nH]c3c2)c1Cl` has a remaining binding of 100% (cell-free assay; 1 µM).
The remaining binding of `COc1ncc2cc3ccccc3nc2c1C#N` is reported as 81% (cell-free assay; 5 µM).
With `COc1ccc2c(c1)O[C@@H](c1ccc(OC)c(OC)c1)C[C@H]2NC(=O)C1(c2ccc3c(c2)OC(F)(F)O3)CC1` the remaining binding was 100% (cell-free assay; 1 µM).
`C=CC(=O)N1CCC(C(=O)NCC(=O)N2CCN(c3nc(-c4cnc(N)nc4C(F)F)nc(N4CCOCC4)n3)CC2)CC1` has a remaining binding of 98% (binding; 1 µM).
For `Cc1cc(-n2nc(Cc3cc(F)cc(C(F)(F)F)c3)nc2C)ccc1C(N)=O`, the remaining binding was 100% (cell-free assay; 1 µM).
With `C[C@@H](c1ccc(-n2cnc3c(N)ncnc32)cc1)N1CCc2nn(C)c(Cc3ccccc3)c2C1=O` the remaining binding was 91% (binding; 0.1 µM).
